Measurements from different studies.
Lines come from different studies, so protocols differ.
Target: Mitogen-activated protein kinase kinase kinase kinase 5 (MAP4K5, Homo sapiens, UniProt Q9Y4K4)

| Compound | assay | setting | remaining binding [%] |
| --- | --- | --- | --- |
| COc1ccc2c(O[C@@H]3C[C@H]4C(=O)N[C@]5(C(=O)O)CC5/C=C\CCCCC[C@H](NC(=O)OC5CCCC5)C(=O)N4C3)cc(-c3csc(NC(=O)C(C)C)n3)nc2c1C (some centres unmarked) | cell-free assay, competition with immobilised ligand | 1 µM | 100 |
| O=C(NCCCN1CCOCC1)c1ccc(Nc2nccc(-c3cc4ccccc4s3)n2)cc1 | binding, competition with immobilised ligand | 1 µM | 82 |
| CN(C)c1ncc(F)c(-c2cnn3ncccc23)n1 | binding | 1 µM | 100 |
| O=C(NCCCN1CCOCC1)c1ccc(Nc2ncc(Cl)c(-c3ccc(Cl)s3)n2)cc1 | binding, competition with immobilised ligand | 1 µM | 63 |
| CNC(=O)c1ccc(Nc2ncc(C(F)(F)F)c(NCc3nccnc3N(C)S(C)(=O)=O)n2)cc1 | cell-free assay, competition with immobilised ligand | 0.1 µM | 100 |
| Cc1cnn2ncc(-c3ccnc(N(C)C)n3)c2c1 | binding | 1 µM | 67 |
| O=C(NCC1CCOCC1)c1n[nH]cc1NC(=O)c1c(F)cccc1F | binding, competition with immobilised ligand | 1 µM | 89 |
| CC1CCCN1c1nccc(-c2cnn3ncccc23)n1 (centres unmarked) | binding | 1 µM | 100 |
| O=C(c1ccc(Nc2nccc(-c3cc4ccccc4s3)n2)cc1)N1CCC(N2CCCC2)CC1 | binding, competition with immobilised ligand | 1 µM | 100 |
| CN(c1ccnc(CNc2nc(Nc3ccc4c(c3)CC(=O)N4)ncc2C(F)(F)F)n1)S(C)(=O)=O | cell-free assay, competition with immobilised ligand | 1 µM | 72 |
| C[C@@H]1CCN(c2nccc(-c3cnn4ncccc34)n2)C1 | binding | 1 µM | 93 |
| CNC(=O)[C@@H]1CC[C@@H](n2c(-c3ccc4cnccc4c3)nc3ccc(C(=O)NCc4cccc(C(N)=O)c4)cc32)C1 | binding, competition with immobilised ligand | 1 µM | 100 |
| Nc1c(C(=O)NCc2ccc(C(=O)NCCCC3CCCCC3)cc2)cnn1-c1ccccc1 | cell-free assay, competition with immobilised ligand | 0.1 µM | 100 |
| Nc1ncc2c(n1)-c1c([nH]c3ccc(C#CC4CC4)cc13)CCCC2 | binding, competition with immobilised ligand | 1 µM | 82 |
| CCN1CCN(Cc2ccc(C(=O)Nc3ccc(C)c(Oc4ccc5c(c4)CC(=O)N5)c3)cc2C(F)(F)F)CC1 | binding, competition with immobilised ligand | 1 µM | 100 |
| FC(F)(F)Oc1cccc(-c2cnc3ccc(-c4ccncc4)nn23)c1 | cell-free assay, competition with immobilised ligand | 5 µM | 77 |
| CCS(=O)(=O)c1cc2cc(C[C@](O)(CC(C)(C)c3ccc(F)cc3C(N)=O)C(F)(F)F)[nH]c2cn1 | cell-free assay, competition with immobilised ligand | 1 µM | 100 |
| CN(c1nccc(-c2cnn3ncccc23)n1)C1CC1 | binding | 1 µM | 3.2 |
| CC(=O)Nc1c(C(C)=O)c(=O)n(C)c2nc(-c3ccc(Cl)cc3Cl)c(-c3ccc(Cl)cc3)cc12 | cell-free assay, competition with immobilised ligand | 1 µM | 100 |
| N[C@@H]1CCN(c2nccc(-c3cnn4ncccc34)n2)C1 | binding | 1 µM | 100 |
